The values that follow come from publication PMC5074691 (Cell reports, 2016).

No end group written: not given here.

Assay [1] addresses MORC3 CW domain (wild type, GST tag cleaved) (human). The experiment in a line: other fluorescence titration.
Assay [2] has as its target T1, MORC3 CW domain (residues 407-455), crystallised (human, UniProt Q14149 407-455).
T1 chain (looked up): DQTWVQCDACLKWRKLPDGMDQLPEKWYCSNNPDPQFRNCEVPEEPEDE
The assay is described as follows: crystal structure.

A further assay concerns the target MORC3-CW E453A (human). The experiment in a line: ITC. (In general: In ITC the heat of successive injections is recorded.)
Assay [3] concerns nuclear bodies (NBs) in HeLa cells. The assay is described as follows: Confocal immunofluorescence of FLAG-tagged MORC3. Type of assay: cell-based. Particulars: 48 h post transfection, anti-FLAG. The method, boiled down:
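HeLa in DMEM/10% FBS/penicillin-streptomycin grown on chamber slides, transiently transfected (TurboFect) with WT or CW-mutant 3xFLAG-MORC3 (C416S, C416A, W419A). At 48 h: cold methanol fixation (−20°C, 10 min), 1% BSA block 30 min, anti-FLAG 1:200 for 1 h at 25°C, then Alexa Fluor 647 secondary 1:1000 for 1 h. DAPI mount; confocal imaging with 100X objective.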

Another assay concerns chromatin in HeLa cells. The assay is described as follows: Chromatin association assay. Type of assay: cell-based. Particulars: 48 h post transfection, fractionation and immunoblot. Summed up:
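HeLa cells (DMEM, 10% FBS, pen/strep) are transfected with full-length human N-terminal 3xFLAG-MORC3, WT or CW mutants, and trypsinized at 48 h. The washed chromatin pellet is nuclease-solubilized. Fractions (1–5 µg) are immunoblotted for FLAG, β-tubulin and H3.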
(Immunoblotting shows a protein as a band on a membrane.)

Broadly, the Kd is the constant that tells how readily two partners part at equilibrium. A higher Kd goes with weaker binding. As for “histone H3K4me3 peptide (residues 1-12 of H3) (from UniProt P68431 2-13)”, in assay [1], the dissociation constant Kd came out at 640 nM. Still for that read-out and setting: the result for histone H3K4me2 peptide reads 670 nM; that for histone H3K4me1 peptide, 740 nM. In the case of ARTK(Me3)QTARKSTG (peptide, UniProt P68431 2-13, looked up) [histone H3K4me3 peptide (residues 1-12 of H3)], the binding result in assay [2] is on record as “binds”.

B1: MORC3 His-ATPase domain (aa 1-392) (domain or fragment)
chain: MAAQPPRGIRLSALCPKFLHTNSTSHTWPFSAVAELIDNAYDPDVNAKQIWIDKTVINDHICLTFTDNGNGMTSDKLHKMLSFGFSDKVTMNGHVPVGLYGNGFKSGSMRLGKDAIVFTKNGESMSVGLLSQTYLEVIKAEHVVVPIVAFNKHRQMINLAESKASLAAILEHSLFSTEQKLLAELDAIIGKKGTRIIIWNLRSYKNATEFDFEKDKYDIRIPEDLDEITGKKGYKKQERMDQIAPESDYSLRAYCSILYLKPRMQIILRGQKVKTQLVSKSLAYIERDVYRPKFLSKTVRITFGFNCRNKDHYGIMMYHRNRLIKAYEKVGCQLRANNMGVGVVGIIECNFLKPTHNKQDFDYTNEYRLTITALGEKLNDYWNEMKVKKNTE
Usually stoichiometry N stands for a count of units in the complex or per binding partner. On to B1, for which, in the assay with MORC3-CW E453A (human), the Kd amounted to 9000 nM and the stoichiometry N was found to be 1.

B2: WT FLAG-MORC3: FLAG-tagged full length wild-type MORC3 (protein, UniProt Q14149 1-939, looked up)
chain: MAAQPPRGIRLSALCPKFLHTNSTSHTWPFSAVAELIDNAYDPDVNAKQIWIDKTVINDHICLTFTDNGNGMTSDKLHKMLSFGFSDKVTMNGHVPVGLYGNGFKSGSMRLGKDAIVFTKNGESMSVGLLSQTYLEVIKAEHVVVPIVAFNKHRQMINLAESKASLAAILEHSLFSTEQKLLAELDAIIGKKGTRIIIWNLRSYKNATEFDFEKDKYDIRIPEDLDEITGKKGYKKQERMDQIAPESDYSLRAYCSILYLKPRMQIILRGQKVKTQLVSKSLAYIERDVYRPKFLSKTVRITFGFNCRNKDHYGIMMYHRNRLIKAYEKVGCQLRANNMGVGVVGIIECNFLKPTHNKQDFDYTNEYRLTITALGEKLNDYWNEMKVKKNTEYPLNLPVEDIQKRPDQTWVQCDACLKWRKLPDGMDQLPEKWYCSNNPDPQFRNCEVPEEPEDEDLVHPTYEKTYKKTNKEKFRIRQPEMIPRINAELLFRPTALSTPSFSSPKESVPRRHLSEGTNSYATRLLNNHQVPPQSEPESNSLKRRLSTRSSILNAKNRRLSSQFENSVYKGDDDDEDVIILEENSTPKPAVDHDIDMKSEQSHVEQGGVQVEFVGDSEPCGQTGSTSTSSSRCDQGNTAATQTEVPSLVVKKEETVEDEIDVRNDAVILPSCVEAEAKIHETQETTDKSADDAGCQLQELRNQLLLVTEEKENYKRQCHMFTDQIKVLQQRILEMNDKYVKKETCHQSTETDAVFLLESINGKSESPDHMVSQYQQALEEIERLKKQCSALQHVKAECSQCSNNESKSEMDEMAVQLDDVFRQLDKCSIERDQYKSEVELLEMEKSQIRSQCEELKTEVEQLKSTNQQTATDVSTSSNIEESVNHMDGESLKLRSLRVNVGQLLAMIVPDLDLQQVNYDVDVVDEILGQVVEQMSEISST
modifications: full-length FLAG tag
Regarding B2, the nuclear localization entry in assay [3] is reported as “localized to NBs”. Moreover, the association with chromatin entry with chromatin in HeLa cells is “purifies in the chromatin and soluble fractions”.

B3: W419A: FLAG-tagged MORC3 mutant that abrogates binding to the histone H3 tail (protein, UniProt Q14149 1-939, looked up, variant W419A)
chain: MAAQPPRGIRLSALCPKFLHTNSTSHTWPFSAVAELIDNAYDPDVNAKQIWIDKTVINDHICLTFTDNGNGMTSDKLHKMLSFGFSDKVTMNGHVPVGLYGNGFKSGSMRLGKDAIVFTKNGESMSVGLLSQTYLEVIKAEHVVVPIVAFNKHRQMINLAESKASLAAILEHSLFSTEQKLLAELDAIIGKKGTRIIIWNLRSYKNATEFDFEKDKYDIRIPEDLDEITGKKGYKKQERMDQIAPESDYSLRAYCSILYLKPRMQIILRGQKVKTQLVSKSLAYIERDVYRPKFLSKTVRITFGFNCRNKDHYGIMMYHRNRLIKAYEKVGCQLRANNMGVGVVGIIECNFLKPTHNKQDFDYTNEYRLTITALGEKLNDYWNEMKVKKNTEYPLNLPVEDIQKRPDQTWVQCDACLKARKLPDGMDQLPEKWYCSNNPDPQFRNCEVPEEPEDEDLVHPTYEKTYKKTNKEKFRIRQPEMIPRINAELLFRPTALSTPSFSSPKESVPRRHLSEGTNSYATRLLNNHQVPPQSEPESNSLKRRLSTRSSILNAKNRRLSSQFENSVYKGDDDDEDVIILEENSTPKPAVDHDIDMKSEQSHVEQGGVQVEFVGDSEPCGQTGSTSTSSSRCDQGNTAATQTEVPSLVVKKEETVEDEIDVRNDAVILPSCVEAEAKIHETQETTDKSADDAGCQLQELRNQLLLVTEEKENYKRQCHMFTDQIKVLQQRILEMNDKYVKKETCHQSTETDAVFLLESINGKSESPDHMVSQYQQALEEIERLKKQCSALQHVKAECSQCSNNESKSEMDEMAVQLDDVFRQLDKCSIERDQYKSEVELLEMEKSQIRSQCEELKTEVEQLKSTNQQTATDVSTSSNIEESVNHMDGESLKLRSLRVNVGQLLAMIVPDLDLQQVNYDVDVVDEILGQVVEQMSEISST
modifications: full-length FLAG tag
With B3, the nuclear localization result in assay [3] is recorded as “diffused throughout the nucleus”. The association with chromatin entry in the assay with chromatin in HeLa cells was “did not associate with chromatin and were found only in the soluble fractions”.

B4: C416A: FLAG-tagged MORC3 mutant in CW domain that disrupts the CW structure (protein, UniProt Q14149 1-939, looked up, variant C416A)
chain: MAAQPPRGIRLSALCPKFLHTNSTSHTWPFSAVAELIDNAYDPDVNAKQIWIDKTVINDHICLTFTDNGNGMTSDKLHKMLSFGFSDKVTMNGHVPVGLYGNGFKSGSMRLGKDAIVFTKNGESMSVGLLSQTYLEVIKAEHVVVPIVAFNKHRQMINLAESKASLAAILEHSLFSTEQKLLAELDAIIGKKGTRIIIWNLRSYKNATEFDFEKDKYDIRIPEDLDEITGKKGYKKQERMDQIAPESDYSLRAYCSILYLKPRMQIILRGQKVKTQLVSKSLAYIERDVYRPKFLSKTVRITFGFNCRNKDHYGIMMYHRNRLIKAYEKVGCQLRANNMGVGVVGIIECNFLKPTHNKQDFDYTNEYRLTITALGEKLNDYWNEMKVKKNTEYPLNLPVEDIQKRPDQTWVQCDAALKWRKLPDGMDQLPEKWYCSNNPDPQFRNCEVPEEPEDEDLVHPTYEKTYKKTNKEKFRIRQPEMIPRINAELLFRPTALSTPSFSSPKESVPRRHLSEGTNSYATRLLNNHQVPPQSEPESNSLKRRLSTRSSILNAKNRRLSSQFENSVYKGDDDDEDVIILEENSTPKPAVDHDIDMKSEQSHVEQGGVQVEFVGDSEPCGQTGSTSTSSSRCDQGNTAATQTEVPSLVVKKEETVEDEIDVRNDAVILPSCVEAEAKIHETQETTDKSADDAGCQLQELRNQLLLVTEEKENYKRQCHMFTDQIKVLQQRILEMNDKYVKKETCHQSTETDAVFLLESINGKSESPDHMVSQYQQALEEIERLKKQCSALQHVKAECSQCSNNESKSEMDEMAVQLDDVFRQLDKCSIERDQYKSEVELLEMEKSQIRSQCEELKTEVEQLKSTNQQTATDVSTSSNIEESVNHMDGESLKLRSLRVNVGQLLAMIVPDLDLQQVNYDVDVVDEILGQVVEQMSEISST
modifications: full-length FLAG tag
Turning to B4, the nuclear localization result in assay [3] was “diffused throughout the nucleus”. In the assay with chromatin in HeLa cells, the association with chromatin entry is “did not associate with chromatin and were found only in the soluble fractions”.

B5: C416S: FLAG-tagged MORC3 mutant in CW domain that disrupts the CW structure (protein, UniProt Q14149 1-939, looked up, variant C416S)
chain: MAAQPPRGIRLSALCPKFLHTNSTSHTWPFSAVAELIDNAYDPDVNAKQIWIDKTVINDHICLTFTDNGNGMTSDKLHKMLSFGFSDKVTMNGHVPVGLYGNGFKSGSMRLGKDAIVFTKNGESMSVGLLSQTYLEVIKAEHVVVPIVAFNKHRQMINLAESKASLAAILEHSLFSTEQKLLAELDAIIGKKGTRIIIWNLRSYKNATEFDFEKDKYDIRIPEDLDEITGKKGYKKQERMDQIAPESDYSLRAYCSILYLKPRMQIILRGQKVKTQLVSKSLAYIERDVYRPKFLSKTVRITFGFNCRNKDHYGIMMYHRNRLIKAYEKVGCQLRANNMGVGVVGIIECNFLKPTHNKQDFDYTNEYRLTITALGEKLNDYWNEMKVKKNTEYPLNLPVEDIQKRPDQTWVQCDASLKWRKLPDGMDQLPEKWYCSNNPDPQFRNCEVPEEPEDEDLVHPTYEKTYKKTNKEKFRIRQPEMIPRINAELLFRPTALSTPSFSSPKESVPRRHLSEGTNSYATRLLNNHQVPPQSEPESNSLKRRLSTRSSILNAKNRRLSSQFENSVYKGDDDDEDVIILEENSTPKPAVDHDIDMKSEQSHVEQGGVQVEFVGDSEPCGQTGSTSTSSSRCDQGNTAATQTEVPSLVVKKEETVEDEIDVRNDAVILPSCVEAEAKIHETQETTDKSADDAGCQLQELRNQLLLVTEEKENYKRQCHMFTDQIKVLQQRILEMNDKYVKKETCHQSTETDAVFLLESINGKSESPDHMVSQYQQALEEIERLKKQCSALQHVKAECSQCSNNESKSEMDEMAVQLDDVFRQLDKCSIERDQYKSEVELLEMEKSQIRSQCEELKTEVEQLKSTNQQTATDVSTSSNIEESVNHMDGESLKLRSLRVNVGQLLAMIVPDLDLQQVNYDVDVVDEILGQVVEQMSEISST
modifications: full-length FLAG tag
As for B5, the association with chromatin entry with chromatin in HeLa cells is “did not associate with chromatin and were found only in the soluble fractions”.
